Here are results for one molecule from ChEMBL document CHEMBL4813970, “Design, synthesis and evaluation of novel dimethylamino chalcone-O-alkylamines derivatives as potential multifunctional agents against Alzheimer's disease” (Eur J Med Chem, 2021).

A short description of data set [1]: Acute toxicity in KM mouse assessed as abnormal behavior upto 1000 mg/kg, po administered as single dose measured for 14 days. The format is organism-based. Particulars: in vivo, 336 h, time 14 day. The essentials: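 Kunming mice, n = 10 per group, fasted overnight with free access to water, given one oral dose of 67.5, 125, 250, 500 or 1000 mg/kg. Housed on a 12 h light/dark cycle at 20–22 °C, 40–70% relative humidity. Abnormal behaviour and mortality observed continuously for the first 4 h, intermittently over the next 24 h, then occasionally to 14 days.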

Data set [2] deals with T1, Amine oxidase [flavin-containing] A (Homo sapiens, UniProt P21397).
T1 sequence (P21397 whole entry): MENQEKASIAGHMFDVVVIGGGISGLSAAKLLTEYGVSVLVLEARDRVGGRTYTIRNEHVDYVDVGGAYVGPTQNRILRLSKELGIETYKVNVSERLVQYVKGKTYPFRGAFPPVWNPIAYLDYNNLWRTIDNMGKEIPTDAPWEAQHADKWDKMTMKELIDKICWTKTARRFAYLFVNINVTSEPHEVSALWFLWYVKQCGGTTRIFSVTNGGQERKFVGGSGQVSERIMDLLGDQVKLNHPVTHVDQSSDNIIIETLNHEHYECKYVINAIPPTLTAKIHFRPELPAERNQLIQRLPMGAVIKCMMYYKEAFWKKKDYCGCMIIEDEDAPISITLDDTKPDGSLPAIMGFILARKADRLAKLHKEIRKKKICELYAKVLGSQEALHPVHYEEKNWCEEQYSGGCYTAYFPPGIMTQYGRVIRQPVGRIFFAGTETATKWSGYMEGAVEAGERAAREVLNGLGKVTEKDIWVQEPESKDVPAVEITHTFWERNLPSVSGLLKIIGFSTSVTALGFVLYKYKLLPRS
Put plainly: Inhibition of human recombinant MAO-A by multimode plate reader assay.

Data set [3] concerns the target Acetylcholinesterase (Electrophorus electricus) (UniProt O42275). Put plainly: Mixed type inhibition of electric eel AChE assessed as increase in Km by reciprocal Lineweaver-Burk plot analysis. The following applies: dose 0.5-2 µM.
Data set [4] concerns the target T2, Amyloid-beta precursor protein (Homo sapiens, UniProt P05067). In words: Disaggregation of Cu2+ induced amyloid beta (1 to 42 residues) (unknown origin) aggregation at 25 uM by thioflavin-T fluorescence method relative to control.
The target of data set [5] is Butyrylcholinesterase (Rattus norvegicus, UniProt Q9JKC1). In words: Inhibition of rat serum BuChE by Ellman's method.
Sequence of Butyrylcholinesterase (Q9JKC1 whole entry): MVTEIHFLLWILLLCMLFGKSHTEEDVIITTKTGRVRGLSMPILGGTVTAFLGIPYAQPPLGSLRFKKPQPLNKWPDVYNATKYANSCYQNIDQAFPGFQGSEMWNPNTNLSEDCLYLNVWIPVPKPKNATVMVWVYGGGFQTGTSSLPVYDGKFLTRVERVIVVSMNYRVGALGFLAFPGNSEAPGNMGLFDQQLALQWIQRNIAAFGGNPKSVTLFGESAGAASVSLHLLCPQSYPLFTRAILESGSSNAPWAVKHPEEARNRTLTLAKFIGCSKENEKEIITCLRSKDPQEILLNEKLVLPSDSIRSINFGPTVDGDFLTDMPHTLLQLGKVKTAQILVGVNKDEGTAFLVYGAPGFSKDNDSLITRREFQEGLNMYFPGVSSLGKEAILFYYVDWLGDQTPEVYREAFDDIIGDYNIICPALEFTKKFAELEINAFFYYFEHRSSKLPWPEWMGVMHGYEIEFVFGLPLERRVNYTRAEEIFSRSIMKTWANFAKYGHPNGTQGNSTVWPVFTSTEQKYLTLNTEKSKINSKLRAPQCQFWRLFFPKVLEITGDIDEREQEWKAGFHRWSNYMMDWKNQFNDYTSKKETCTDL
Data set [6] has as its target T2, Amyloid-beta precursor protein. Put plainly: Inhibition of self-induced amyloid beta (1 to 42) (unknown origin) assessed as reduction in fibril formation incubated for 24 hrs by transmission electron microscopy. The method in brief: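 Aβ1-42 at 25 μM incubated 24 h with or without compound at 25 μM. Samples imaged by transmission electron microscopy.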
Data set [7] can be described thus: Antioxidant activity of compound assessed as trolox equivalent antioxidant capacity by ORAC-FL assay. It is filed as functional.

Each structure is given as a SMILES string. Active and inactive are the calls of the source. The calls are words filed in the database; no cut-off is given here.

T2 sequence (P05067 whole entry, the tested form may be a part): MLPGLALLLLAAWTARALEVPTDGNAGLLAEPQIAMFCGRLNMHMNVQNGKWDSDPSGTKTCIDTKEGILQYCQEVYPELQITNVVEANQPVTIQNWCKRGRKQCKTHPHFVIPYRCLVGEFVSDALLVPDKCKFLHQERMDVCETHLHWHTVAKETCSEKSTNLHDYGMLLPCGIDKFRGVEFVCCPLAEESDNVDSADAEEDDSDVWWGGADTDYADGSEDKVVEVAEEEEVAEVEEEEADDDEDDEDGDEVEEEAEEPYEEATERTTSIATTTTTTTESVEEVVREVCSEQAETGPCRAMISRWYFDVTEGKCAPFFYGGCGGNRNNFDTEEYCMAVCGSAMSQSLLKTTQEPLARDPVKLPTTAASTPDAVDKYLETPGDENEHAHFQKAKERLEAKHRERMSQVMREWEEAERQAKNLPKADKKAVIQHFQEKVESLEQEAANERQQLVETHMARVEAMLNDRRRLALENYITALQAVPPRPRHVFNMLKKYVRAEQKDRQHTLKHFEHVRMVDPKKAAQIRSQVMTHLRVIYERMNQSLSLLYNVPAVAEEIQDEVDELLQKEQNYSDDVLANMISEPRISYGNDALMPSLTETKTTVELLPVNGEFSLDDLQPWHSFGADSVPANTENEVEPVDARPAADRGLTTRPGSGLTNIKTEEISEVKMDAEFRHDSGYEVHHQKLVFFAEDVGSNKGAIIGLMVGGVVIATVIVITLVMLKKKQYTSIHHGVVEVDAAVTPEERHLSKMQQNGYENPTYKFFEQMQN
Sequence of Acetylcholinesterase (Electrophorus electricus) (O42275 24-633 limits assumed): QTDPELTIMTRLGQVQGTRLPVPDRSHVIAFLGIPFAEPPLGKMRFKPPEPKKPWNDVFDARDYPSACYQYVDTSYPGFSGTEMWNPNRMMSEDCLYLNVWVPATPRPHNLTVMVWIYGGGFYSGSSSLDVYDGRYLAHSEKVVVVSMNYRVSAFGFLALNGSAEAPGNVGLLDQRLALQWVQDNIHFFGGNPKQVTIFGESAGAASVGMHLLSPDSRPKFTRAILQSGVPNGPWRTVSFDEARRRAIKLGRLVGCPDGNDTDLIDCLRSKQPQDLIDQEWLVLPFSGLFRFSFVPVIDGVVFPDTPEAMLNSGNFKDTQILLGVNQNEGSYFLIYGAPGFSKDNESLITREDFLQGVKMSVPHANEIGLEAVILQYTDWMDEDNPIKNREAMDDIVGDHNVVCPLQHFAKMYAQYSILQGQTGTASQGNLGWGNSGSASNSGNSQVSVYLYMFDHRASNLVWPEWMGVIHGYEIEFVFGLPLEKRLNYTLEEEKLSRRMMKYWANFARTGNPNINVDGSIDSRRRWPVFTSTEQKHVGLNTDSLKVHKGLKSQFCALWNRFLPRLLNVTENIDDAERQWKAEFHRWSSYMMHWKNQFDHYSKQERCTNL

For orientation: IC50 means the point on the concentration scale where inhibition reaches its midpoint. Turning to `CCN(CCCCOc1ccc(C(=O)/C=C/c2ccc(N(C)C)cc2)c(O)c1)Cc1ccccc1N(C)C`, the Activity entry in data set [1] was “Non-Toxic”; in data set [4], 88.1%; in data set [7] it was 2.1. The IC50 is 18.4 µM in data set [2] and 236 µM in data set [5]. Also, the inhibition entry in data set [3] was “Active”. The result in data set [6] was inactive.
